The results in this text go back to ChEMBL document CHEMBL2034975, “Cycloartane and friedelane triterpenoids from the leaves of Caloncoba glauca and their evaluation for inhibition of 11β-hydroxysteroid dehydrogenases” (J Nat Prod, 2012).

The structures appear in SMILES notation.

Holding throughout (type): cell-based
The target of test [1] is 11-beta-hydroxysteroid dehydrogenase 1 (Mus musculus) (UniProt P50172). Kind of test: Inhibition of mouse 11beta-HSD1 expressed in HEK293 cells assessed as conversion of [3H]cortisone into [3H]cortisol at 1 uM by scintillation proximity assay.
11-beta-hydroxysteroid dehydrogenase 1 (Mus musculus), sequence (P50172 whole entry, looked up): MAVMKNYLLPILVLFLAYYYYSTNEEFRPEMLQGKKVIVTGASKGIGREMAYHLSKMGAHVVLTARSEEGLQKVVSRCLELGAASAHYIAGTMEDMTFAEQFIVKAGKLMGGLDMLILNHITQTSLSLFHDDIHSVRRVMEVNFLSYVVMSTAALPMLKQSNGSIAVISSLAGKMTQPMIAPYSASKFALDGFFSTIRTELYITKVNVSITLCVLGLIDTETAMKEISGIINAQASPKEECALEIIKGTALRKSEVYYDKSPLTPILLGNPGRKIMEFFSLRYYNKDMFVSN
For test [2], the target named is T1, 11-beta-hydroxysteroid dehydrogenase type 2 (Homo sapiens) (UniProt P80365).
T1 sequence (whole entry): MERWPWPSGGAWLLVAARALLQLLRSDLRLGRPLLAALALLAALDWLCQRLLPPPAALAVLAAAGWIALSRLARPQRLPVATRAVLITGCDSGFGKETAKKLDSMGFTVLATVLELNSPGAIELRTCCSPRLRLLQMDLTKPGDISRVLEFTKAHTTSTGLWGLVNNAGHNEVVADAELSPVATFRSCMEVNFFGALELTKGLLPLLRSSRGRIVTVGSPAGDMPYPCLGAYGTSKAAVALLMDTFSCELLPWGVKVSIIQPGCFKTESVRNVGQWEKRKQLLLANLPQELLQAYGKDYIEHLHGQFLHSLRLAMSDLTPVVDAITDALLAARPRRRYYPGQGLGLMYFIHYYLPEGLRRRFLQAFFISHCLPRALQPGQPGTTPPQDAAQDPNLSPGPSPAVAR
Kind of test: Inhibition of human 11beta-HSD2 expressed in HEK293 cells assessed as conversion of [3H]cortisone into [3H]cortisol at 1 uM by scintillation proximity assay. On the technique in general: Scintillation proximity formats need no separation of bound from free tracer.

Test [3] has as its target T2, 11-beta-hydroxysteroid dehydrogenase 1 (Homo sapiens, UniProt P28845). Kind of test: Inhibition of human 11beta-HSD1 expressed in HEK293 cells assessed as conversion of [3H]cortisone into [3H]cortisol at 1 uM by scintillation proximity assay.
Target sequence in this assay (P28845 whole entry, looked up): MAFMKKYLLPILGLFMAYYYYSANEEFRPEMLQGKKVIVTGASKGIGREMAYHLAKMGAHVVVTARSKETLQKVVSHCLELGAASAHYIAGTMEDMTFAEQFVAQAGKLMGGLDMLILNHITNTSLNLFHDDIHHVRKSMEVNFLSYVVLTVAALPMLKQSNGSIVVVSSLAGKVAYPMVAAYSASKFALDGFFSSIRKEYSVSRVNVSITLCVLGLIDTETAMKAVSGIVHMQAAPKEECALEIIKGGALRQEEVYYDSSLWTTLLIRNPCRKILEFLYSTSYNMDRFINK
Test [4] has as its target T3, 11-beta-hydroxysteroid dehydrogenase type 2 (Mus musculus) (UniProt P51661).
T3 sequence (whole entry): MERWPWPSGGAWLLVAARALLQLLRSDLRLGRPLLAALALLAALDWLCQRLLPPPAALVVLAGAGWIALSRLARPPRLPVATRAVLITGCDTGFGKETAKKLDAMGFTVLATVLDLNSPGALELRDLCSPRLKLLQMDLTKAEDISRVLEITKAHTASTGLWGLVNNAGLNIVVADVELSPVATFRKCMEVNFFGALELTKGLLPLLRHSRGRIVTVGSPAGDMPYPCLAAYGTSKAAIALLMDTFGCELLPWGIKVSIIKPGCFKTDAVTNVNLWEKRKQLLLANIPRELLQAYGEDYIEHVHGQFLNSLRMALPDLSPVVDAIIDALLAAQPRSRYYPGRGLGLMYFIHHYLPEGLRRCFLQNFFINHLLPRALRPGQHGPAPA
As to the kind of experiment: Inhibition of mouse 11beta-HSD2 expressed in HEK293 cells assessed as conversion of [3H]cortisone into [3H]cortisol at 1 uM by scintillation proximity assay.

In test [5] the target is T2, 11-beta-hydroxysteroid dehydrogenase 1. Kind of test: Inhibition of human 11beta-HSD1 expressed in HEK293 cells assessed as conversion of [3H]cortisone into [3H]cortisol by scintillation proximity assay. Put shortly:
(§1)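 Full-length human or murine 11β-HSD1 cDNA was cloned into pcDNA3 and stably expressed in HEK-293 cells selected with 750 μg/mL G418. Microsomes from these cells were incubated with NADPH and [3H]cortisone. The [3H]cortisol formed was captured by a monoclonal antibody on protein A-coated SPA beads. Assays were run in duplicate and repeated twice; IC50 is given as the average. Glycyrrhizinic acid served as positive control.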
Target sequence in this assay (P28845 whole entry): as the sequence (P28845 whole entry, looked up) above

The target in test [6] is 11-beta-hydroxysteroid dehydrogenase 1 (Mus musculus, UniProt P50172). Kind of test: Inhibition of mouse 11beta-HSD1 expressed in HEK293 cells assessed as conversion of [3H]cortisone into [3H]cortisol by scintillation proximity assay. Put shortly:
as §1

Test [7] has as its target T4, 11-beta-hydroxysteroid dehydrogenase type 2 (Mus musculus, UniProt P51661).
T4 sequence (P51661 whole entry): T3 sequence (whole entry)
Kind of test: Inhibition of mouse 11beta-HSD2 expressed in HEK293 cells assessed as conversion of [3H]cortisone into [3H]cortisol by scintillation proximity assay.

Test [8] deals with T5, 11-beta-hydroxysteroid dehydrogenase type 2 (Homo sapiens, UniProt P80365).
T5 sequence (P80365 whole entry): T1 sequence (whole entry)
As to the kind of experiment: Inhibition of human 11beta-HSD2 expressed in HEK293 cells assessed as conversion of [3H]cortisone into [3H]cortisol by scintillation proximity assay.

11-beta-hydroxysteroid dehydrogenase 1 (Mus musculus, UniProt P50172), sequence (P50172 whole entry): as the sequence (P50172 whole entry, looked up) above

For the compound `C=C1C[C@@H]2[C@@]3(C)CC[C@]4(C)[C@H]5CC[C@@]6(C)[C@@H](CC[C@H](O)[C@@H]6C)[C@]5(C)CC[C@@]24C(=O)O[C@H]3[C@H]1O` (relative stereo), the inhibition in test [1], in test [2], in test [3] and in test [4] was below 50% in each case.
With `CC1(C)[C@@H](O[C@H]2O[C@H](C(=O)O)[C@@H](O)[C@H](O)[C@H]2O[C@@H]2O[C@H](C(=O)O)[C@@H](O)[C@H](O)[C@H]2O)CC[C@]2(C)[C@H]3C(=O)C=C4[C@@H]5C[C@@](C)(C(=O)O)CC[C@]5(C)CC[C@@]4(C)[C@]3(C)CC[C@@H]12` [GLYCYRRHIZIN], the results for the IC50 in test [5] and in test [6] were 6 nM and 3 nM, respectively.
Turning to `CC(=O)O[C@H]1CC[C@@H]2[C@](C)(CC[C@H]3[C@@]2(C)CC[C@@]2(C(=O)O)[C@@H]4CC(C)(C)CC[C@]4(C)CC[C@]32C)[C@H]1C`, the inhibition in test [1], in test [2], in test [3] and in test [4] was below 50% each time.
On to `C[C@H](CC[C@H](O)C(C)(C)O)[C@H]1[C@@H](O)C[C@]23C(=O)O[C@@]4(CC[C@]12C)C[C@@H]1CCC(=O)C(C)(C)[C@@H]1CC[C@H]43`, for which the inhibition in test [1], in test [2], in test [3] and in test [4] was below 50% throughout.
As to `C=C1C[C@@H]2[C@@](C)(CC[C@]3(C)[C@H]4CC[C@@]5(C)[C@@H](CC[C@H](O)[C@@H]5C)[C@]4(C)CC[C@@]23C(=O)O)C[C@@H]1O`, the inhibition in test [1], in test [2], in test [3] and in test [4] was below 50% in each case.
With `C[C@@H]1CC[C@@H](C(C)(C)O)OC(=O)[C@@]23C[C@@H](O)[C@H]1[C@@]2(C)CC[C@@]12C[C@@]14CCC(=O)C(C)(C)[C@@H]4CC[C@H]23`, the inhibition in test [1], in test [2], in test [3] and in test [4] was below 50% in each case.
With `C=C(C)[C@@H](O)CC[C@@H](C)[C@H]1CC[C@@]2(C(=O)O)[C@@H]3CC[C@H]4C(C)(C)C(=O)CC[C@@]45C[C@@]35CC[C@]12C` (relative stereo) [CALONCOBIC ACID A], the IC50 was 105 nM in test [5], above 100000 nM in test [7], above 100000 nM in test [8] and 132 nM in test [6].
For the compound `C[C@H](CC[C@@H](O)C(C)(C)O)[C@H]1CC[C@@]2(C(=O)O)[C@@H]3CC[C@H]4C(C)(C)[C@@H](O)CC[C@@]45C[C@@]35CC[C@]12C` (relative stereo) [CALONCOBIC ACID B], the IC50 was 72 nM in test [5], above 100000 nM in test [7], 400 nM in test [8] and 13 nM in test [6].

As usually defined, the inhibition is the drop in the measured response relative to a control, in per cent. One may read the IC50 as the midpoint of a concentration-inhibition curve.
